ABCB6 inh 2 = ABCB6 transporter inhibitors, primary screen, K562-ABCB6 cells, flow cytometry, MLPCN library. ATP-binding cassette sub-family B member 6 (Homo sapiens), Q9NP58. K562-ABCB6 porphyrin accumulation, 1 h; hits give low values. fluorescence ratio to DMSO, % at 10 µM. 360,000 compounds, 0.19% hits. AID 602162, 2011;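 active means fluorescence ratio to DMSO below 75%, the collection mean minus 3 SD; inconclusive means too few cells collected in the well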;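 further: signal is porphyrin accumulated inside mitochondria; lower ratio means ABCB6 inhibition with less porphyrin fluorescence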
Target sequence (Q9NP58 whole entry, looked up): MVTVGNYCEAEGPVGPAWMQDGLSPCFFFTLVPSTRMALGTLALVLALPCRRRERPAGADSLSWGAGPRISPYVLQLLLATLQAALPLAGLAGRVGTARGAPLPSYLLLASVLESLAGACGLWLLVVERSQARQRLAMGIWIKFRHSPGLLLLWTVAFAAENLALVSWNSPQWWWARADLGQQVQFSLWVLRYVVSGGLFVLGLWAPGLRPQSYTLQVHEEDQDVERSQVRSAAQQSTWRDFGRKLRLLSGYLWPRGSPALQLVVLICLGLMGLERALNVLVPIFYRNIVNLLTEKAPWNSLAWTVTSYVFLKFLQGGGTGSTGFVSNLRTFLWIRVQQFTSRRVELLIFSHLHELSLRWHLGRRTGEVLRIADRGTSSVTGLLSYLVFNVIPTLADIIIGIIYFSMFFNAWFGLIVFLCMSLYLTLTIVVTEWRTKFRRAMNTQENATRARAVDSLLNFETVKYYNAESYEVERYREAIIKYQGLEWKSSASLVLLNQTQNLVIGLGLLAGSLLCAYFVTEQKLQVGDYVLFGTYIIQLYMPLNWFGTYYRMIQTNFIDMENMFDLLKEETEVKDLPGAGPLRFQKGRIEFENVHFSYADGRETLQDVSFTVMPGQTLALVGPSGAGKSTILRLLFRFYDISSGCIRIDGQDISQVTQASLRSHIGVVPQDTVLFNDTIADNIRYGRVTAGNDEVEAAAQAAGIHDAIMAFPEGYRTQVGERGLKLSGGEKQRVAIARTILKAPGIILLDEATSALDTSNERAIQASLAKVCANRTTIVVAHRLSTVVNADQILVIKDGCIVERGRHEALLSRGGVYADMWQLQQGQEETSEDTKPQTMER
Arr AP2 block = inhibitors of beta-arrestin/AP2 binding, primary screen, biochemical, GPCR trafficking, flow cytometry; FITC-arrestin peptide / GST-AP2 beads; AP2 beta2 appendage carries R879A mutation; inhibition, % at 10 µM; 340,000 compounds, 0.31% hits; AID 504490, 2011;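 active means inhibition above a set limit, near 3 SD of compounds lacking own fluorescence, cut at about 54% in these data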
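Test system: GST-tagged AP2 beta2-adaptin appendage (R879A) on 4 µm glutathione beads; also added: fluorescein-tagged arrestin peptide at 50 nM final; timing: 12 min plus 1 h, RT; signal: flow cytometry, FL1 (488/535 nm); read-out: percent drop in bead-associated FITC signal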
NRP1-CendR mod = modulators of CendR peptide binding to NRP-1, primary screen, biochemical, fluorescence polarization, uHTS. Neuropilin-1 (Homo sapiens), O14786. FAM-RPARPAR peptide binding to NRP-1. inhibition, % at 25 µM. 360,000 compounds, 0.85% hits;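 active means inhibition or corrected inhibition above about 18%, plus a signal ratio from 0.5 to 1.5, limit read from the data, passing the limit was not always enough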
Exocytosis inh = LAMP-1 surface exposure blockers, TALL-104 cells – cell-based, flow cytometry, MLPCN library, primary screen; TALL-104 LAMP-1 surface exposure; cells stimulated with thapsigargin and PMA; inhibition, % at 10 µM; 360,000 compounds, 0.66% hits;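 active means inhibition above about 55%, limit read from the data; inconclusive means no clear call, values can overlap the other calls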
Myeloid diff 2 = induction of myeloid progenitor differentiation, primary screen, cell-based, flow cytometry, MLPCN library. ER-HoxA9 myeloid progenitors, lysozyme-GFP differentiation. AID 624256, 2012. 360,000 compounds, 1% hits. calls only at 10 µM;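 active means normalized GFP-positive differentiation at or above the plate's own cutoff, the solvent-only control mean plus 3 SD; inconclusive means no clear call, values can overlap the other calls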;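 further: cells exposed to compound for four days before flow analysis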
ATG4B inhibitor = ATG4B protease inhibitors, primary screen, biochemical, fluorescence, uHTS. Cysteine protease ATG4B (Homo sapiens), Q9Y4P1. 340,000 compounds, 0.51% hits. ATG4B cleavage of LC3-PLA2, NBD-HPC fluorescence, 1 h. AID 504462, 2011. inhibition, % at 8.33 µM; in the data active means inhibition above about 40%
Of the large screens only hits and unclear results are named; the others gave an inactive call. An excerpt weighted towards active compounds, which were near 3.3% of everything screened.

COc1ccc(S(=O)(=O)N2CCC(C(=O)NCc3ccccn3)CC2)cc1OC	none
CCN(C(=O)COC(=O)CCc1ccccc1)c1ccccc1	none
CCN(CC)CCNC(=O)c1ccc(NC(=O)Cc2ccccc2F)cc1	none
O=C(COc1cccnc1[N+](=O)[O-])N1N=C(c2ccc(Cl)cc2)CC1c1ccco1 (centres undefined)	Myeloid diff 2 active
CCOC(=O)N1CCN(C(=O)c2cnn3c(C(F)F)cc(-c4ccc(C)cc4)nc23)CC1	NRP1-CendR mod 19.7
COc1cccc(CNc2ccc(S(N)(=O)=O)cc2)c1OCc1ccccc1F	none
Cc1cc(C(=O)N/N=C/c2ccc([N+](=O)[O-])cc2)c2ccccc2n1	Myeloid diff 2 active
C#CCOCCOCCOCCNc1nc(N2CCN(C(=O)CCCCCCCCCCNC(=O)[C@@H](CCSC)n3cc(CCO)nn3)CC2)nc(N2CCN(C(=O)CCCCCCCCCCNC(=O)[C@H]([C@@H](C)CC)n3cc(CCCCCN)nn3)CC2)n1	ATG4B inhibitor 45 (no result: ABCB6 inh 2, Arr AP2 block, NRP1-CendR mod, Exocytosis inh, Myeloid diff 2)
C(=N\Nc1nc(Nc2ccccc2)nc(N2CCOCC2)n1)/c1c[nH]c2ccccc12	none (no result: ABCB6 inh 2, Arr AP2 block, NRP1-CendR mod, Exocytosis inh, Myeloid diff 2)
C=CCn1c(SCc2ccc(F)cc2)nc2c1c(=O)[nH]c(=O)n2C	none
CC(C)Cn1cnc2c(SCc3ccccc3F)nc(N)nc21	NRP1-CendR mod 26
O=C(CSc1ccccc1)N1CCN(S(=O)(=O)c2ccccc2F)CC1	Myeloid diff 2 active
COc1ccc(N(CC(=O)Nc2cc(Cl)ccc2OC)S(=O)(=O)c2c(C)noc2C)cc1	Myeloid diff 2 active
CN(C(=O)Cn1c(=O)oc2ccccc21)C1CCCCC1	NRP1-CendR mod 20.0
COc1ccc(CC(=O)NNC(=O)CSc2nnc(Cc3ccc(OC)cc3)n2-c2ccccc2)cc1	none
COc1ccc(NS(=O)(=O)c2ccc(C)c(NC(=O)CN3C(=O)NC4(CCCC4)C3=O)c2)cc1	NRP1-CendR mod 30
Cc1cc(C(=O)O)c2ccccc2n1	Myeloid diff 2 active
CCn1c2ccccc2c2cc([N+](=O)[O-])ccc21	NRP1-CendR mod 29
COc1ccc(/C=C2\SC(=S)N(CCC(=O)N3CCCCC3)C2=O)cc1	Myeloid diff 2 active
O=C(NC(=S)N1CCCCCC1)c1ccccc1	none
O=C(CC1SC(N2CCCCC2)=NC1=O)Nc1cccc(C(=O)Nc2ncccc2O)c1 (centres undefined)	none
C=CCn1c(C)cc(-c2csc(NC)n2)c1C	Myeloid diff 2 active
CCSc1nnc(NC(=O)Cc2cc(OC)c(OC)c(OC)c2)s1	none
CCN(CC)S(=O)(=O)c1cc(C(=O)c2nccn2C)ccc1Cl	Myeloid diff 2 active
Cc1occc1C(=O)N1CCCC(Nc2ccc(F)cc2)C1 (centres undefined)	none
O=C(Nc1nnc(CCS(=O)(=O)c2ccc(Br)cc2)s1)c1ccc([N+](=O)[O-])cc1	none
Cc1cc(C(=O)N/N=C/C=C/c2ccc3c(c2)OCO3)n[nH]1	NRP1-CendR mod 27
CC(C)C[C@H](NC(=O)C1CCN(S(=O)(=O)c2ccccc2)CC1)C(=O)NCc1ccccn1	none
O=C(/C=C1\NC2(CCCC2)Cc2ccccc21)N1CCOCC1	Exocytosis inh 77
COc1ccc(CCN(C)C(=O)CN2C(=O)NC3(CCCCC3C)C2=O)cc1OC (centres undefined)	none
CC(C)C[C@@H](CNCC(=O)[C@H](Cc1c[nH]c2ccccc12)NC(=O)c1[nH]cnc1C(=O)N[C@@H](C)CN)NC(=O)c1nc[nH]c1C(=O)N[C@@H](Cc1ccccc1)C(=O)O	none
N/C(=N\OC(=O)Nc1ccccc1)c1ncc([N+](=O)[O-])s1	Myeloid diff 2 active
CC(=O)Nc1ccccc1C(=O)C(=O)O	NRP1-CendR mod 26.0
Cc1sc2nc(CN3CCCC3)nc(N3CCN(C(=O)c4ccco4)CC3)c2c1C	none
COC(=O)[C@H]1C[C@H](OC(=O)NCc2ccco2)[C@@]2(O)CN(S(=O)(=O)c3ccc(C)cc3)CC2[C@H]1C(=O)OC (some centres undefined)	none (no result: Arr AP2 block, ATG4B inhibitor)
COc1ccc(NC(=O)CN(C)C(=O)CCCNC(=O)c2ccc(Cl)cc2)cc1	none
Cc1ccc2sc(N(CCCN(C)C)C(=O)c3ccc(S(=O)(=O)N4CCOCC4)cc3)nc2c1C	none
CCOC(=O)C[C@H]1c2cc(C(F)(F)F)ccc2S(=O)(=O)N1Cc1ccccc1	NRP1-CendR mod 26
Cc1c(/C=N/Nc2nc3ccccc3[nH]2)c2ccccc2n1C	Exocytosis inh 84.8
COCCN1C(=O)/C(=C/c2ccc(N3CCCC3)cc2)SC1=S	Myeloid diff 2 active
COC(=O)Nc1ccc2c(c1)N(C(=O)CCN1CCOCC1)c1ccccc1S2	none
CC(C)(C)[C@H]1COC(=O)CCCC/C=C\C[C@H](CC(=O)NCCO)C(=O)N1	none
O=S(=O)(NCc1cn2ccsc2n1)c1cccs1	none
COc1ccccc1N1CCNC(C)C1=O (centres undefined)	none
C[C@@H](C(=O)NCc1ccccc1)[C@@H]1C[C@@]1(C)[C@@H](NC(=O)OCc1ccccc1)c1ccccc1	none
CC(C)C(N)c1csc(NC(=O)Nc2cccc(C(F)(F)F)c2)n1 (centres undefined)	NRP1-CendR mod 24, Exocytosis inh inconclusive (no result: Arr AP2 block, ATG4B inhibitor)
Cc1ccc(C)c(OC(=O)c2cncc(Br)c2)c1	none
CCOC(=O)/C=C/C(=O)OCc1csc(CC(=O)Nc2ccccc2C)n1	none
O=C(/C=C/c1ccc([N+](=O)[O-])cc1)Nc1cccc(C(=O)Nc2ccccc2C(=O)O)c1	Myeloid diff 2 active
COc1cccc(NC(=O)COc2cccc(-n3cnnn3)c2)c1	none
Cn1ncc2c(NNC(=O)C3CCCCC3)ncnc21	none
O=C(NCc1cccnc1)/C(=C/c1ccc(-c2ccc(Cl)cc2)o1)S(=O)(=O)c1ccccc1	Exocytosis inh 86.7 (no result: Myeloid diff 2)
O=C(NCc1ccc(F)cc1)c1cccnc1C(=O)O	NRP1-CendR mod 27
CC(=O)Nc1ccc(S(=O)(=O)NC2CCS(=O)(=O)C2)cc1Cl (centres undefined)	none
CCCN(CC1CC1)c1cc2c(c3c1ccn3C)C1CCC2O1 (centres undefined)	NRP1-CendR mod 21.6 (no result: Arr AP2 block, ATG4B inhibitor)
CCn1c(SCC(=O)c2c[nH]c3ccccc23)nnc1-c1cccs1	Myeloid diff 2 active
COc1ccccc1N1CCN(c2nc(C)nc3c2oc2ccccc23)CC1	Myeloid diff 2 inconclusive, ATG4B inhibitor 45.2
CCCCn1c(/N=C/c2ccccc2NS(=O)(=O)c2ccc(C)cc2)nc2ccccc21	none
S=C(Nc1ccccc1)NC1CCN(Cc2ccccc2)CC1	none

Source: PubChem BioAssay (several laboratories)
